Results gathered from unrelated publications.
ABL1 phosphorylated: Tyrosine-protein kinase ABL1, phosphorylated (ABL1, Homo sapiens, UniProt P00519)
ABL1 F317I phosphorylated: Tyrosine-protein kinase ABL1, phosphorylated (ABL1, Homo sapiens, UniProt P00519, F317I)
ABL1 H396P non-phosphorylated: Tyrosine-protein kinase ABL1, non-phosphorylated (ABL1, Homo sapiens, UniProt P00519, H396P)
ABL1 Y253F: Tyrosine-protein kinase ABL1 (ABL1, Homo sapiens, UniProt P00519, Y253F)
ABL1 T315I phosphorylated: Tyrosine-protein kinase ABL1, phosphorylated (ABL1, Homo sapiens, UniProt P00519, T315I)
ABL1 T315I non-phosphorylated: Tyrosine-protein kinase ABL1, non-phosphorylated (ABL1, Homo sapiens, UniProt P00519, T315I)
ABL1 F317L phosphorylated: Tyrosine-protein kinase ABL1, phosphorylated (ABL1, Homo sapiens, UniProt P00519, F317L)
ABL1 M351T phosphorylated: Tyrosine-protein kinase ABL1, phosphorylated (ABL1, Homo sapiens, UniProt P00519, M351T)

SMILES	target	effect on	technique	concentration	remaining binding
Cc1nc(N2CC[C@@H](O)C2)ncc1-c1cc(C(F)(F)F)cc2[nH]ncc12	ABL1 phosphorylated	binding	competition with immobilised ligand	1 µM	61%
O=C(NCCCN1CCOCC1)c1ccc(Nc2ncc(Cl)c(-c3ccc(Cl)s3)n2)cc1	ABL1 F317I phosphorylated	binding	competition with immobilised ligand	1 µM	99%
CCN1CCN(Cc2ccc(C(=O)Nc3ccc(C)c(Oc4ccc5c(c4)CC(=O)N5)c3)cc2C(F)(F)F)CC1	Tyrosine-protein kinase ABL1, phosphorylated (ABL1, Homo sapiens, UniProt P00519, Q252H)	binding	competition with immobilised ligand	1 µM	49%
CC1=C(C#N)C(c2ccc3c(c2)c(NC(=O)c2ccccc2C)nn3C)C(C#N)=C(C)N1	ABL1 H396P non-phosphorylated	cell-free assay	competition with immobilised ligand	1 µM	100%
CN(C)c1nccc(-c2cnc3ncccn23)n1	ABL1 Y253F	binding		1 µM	41%
Cc1cnc(Nc2ccc(C(=O)N3CCC(N4CCCC4)CC3)cc2)nc1-c1cc2ccccc2s1	ABL1 H396P non-phosphorylated	binding	competition with immobilised ligand	1 µM	0.1%
CN(CCCC(F)(F)F)c1nccc(-c2cnn3ncccc23)n1	Tyrosine-protein kinase ABL1 (ABL1, Homo sapiens, UniProt P00519, Q252H)	binding		1 µM	100%
COc1cnc(Nc2cccc(S(N)(=O)=O)c2)nc1N1CCN(c2ccccc2)CC1	ABL1 T315I phosphorylated	binding	competition with immobilised ligand	1 µM	88%
CN([C@@H]1CCc2c(CC(=O)O)c3ccccc3n2C1)S(=O)(=O)c1ccc(F)cc1	ABL1 H396P non-phosphorylated	cell-free assay	competition with immobilised ligand	1 µM	100%
N[C@H]1CCN(c2nccc(-c3cnn4ncccc34)n2)C1	Tyrosine-protein kinase ABL1 (ABL1, Homo sapiens, UniProt P00519, F317L)	binding		1 µM	100%
O=C(NCc1ncc(C(F)(F)F)cc1Cl)c1ccc2c(c1)C1(CCS(=O)(=O)CC1)[C@@H](C1CC1)N2S(=O)(=O)c1ccc(F)cc1	Tyrosine-protein kinase ABL1, non-phosphorylated (ABL1, Homo sapiens, UniProt P00519, Q252H)	cell-free assay	competition with immobilised ligand	1 µM	100%
COc1cnc(Nc2cccc(S(N)(=O)=O)c2)nc1N1CCN(c2ccccc2)C(=O)C1	Tyrosine-protein kinase ABL1, non-phosphorylated (ABL1, Homo sapiens, UniProt P00519, F317L)	binding	competition with immobilised ligand	1 µM	90%
O=S(=O)(NC1CCC(c2cc(F)ccc2F)(S(=O)(=O)c2ccc(Cl)cc2)CC1)C(F)(F)F (stereo not drawn)	ABL1 H396P non-phosphorylated	cell-free assay	competition with immobilised ligand	1 µM	100%
CNC(=O)[C@@H]1CC[C@@H](n2c(-c3ccc4cnccc4c3)nc3ccc(C(=O)NCc4cccc(C(N)=O)c4)cc32)C1	ABL1 H396P non-phosphorylated	binding	competition with immobilised ligand	1 µM	86%
O=C(c1ccc(Nc2nccc(-c3cc4ccccc4s3)n2)cc1)N1CCC(N2CCCC2)CC1	ABL1 T315I non-phosphorylated	binding	competition with immobilised ligand	1 µM	2%
CN(C)c1ncc(F)c(-c2cnn3ncccc23)n1	Tyrosine-protein kinase ABL1 (ABL1, Homo sapiens, UniProt P00519, E255K)	binding		1 µM	66%
O=C(NCCCN1CCOCC1)c1ccc(Nc2nccc(-c3cc4ccccc4s3)n2)cc1	ABL1 F317L phosphorylated	binding	competition with immobilised ligand	1 µM	75%
C[C@H](c1ccc(F)cc1)N(Cc1cccc(C(=O)O)c1)C(=O)c1cnc2ccccc2c1	ABL1 F317L phosphorylated	cell-free assay	competition with immobilised ligand	1 µM	99%
CC1CCCN1c1nccc(-c2cnn3ncccc23)n1 (stereo not drawn)	ABL1 Y253F	binding		1 µM	96%
O=C(Nc1c[nH]nc1C(=O)NC1CCNCC1)c1cc(F)cc(F)c1	ABL1 M351T phosphorylated	binding	competition with immobilised ligand	1 µM	100%
O=C(c1ccc(Nc2ncc(Cl)c(-c3ccc(Cl)s3)n2)cc1)N1CCC(N2CCCC2)CC1	ABL1 F317I phosphorylated	binding	competition with immobilised ligand	1 µM	87%
C[C@@H](c1ccc(-n2cnc3c(N)ncnc32)cc1)N1CCc2nn(C)c(Cc3ccccc3)c2C1=O	ABL1 M351T phosphorylated	binding	competition with immobilised ligand	0.1 µM	49%
O=C(c1ccc(Nc2ncc(Cl)c(-c3cc4ccccc4s3)n2)cc1)N1CCC(N2CCCC2)CC1	ABL1 M351T phosphorylated	binding	competition with immobilised ligand	1 µM	12%
O=C(N1CCS(=O)(=O)CC1)N1C[C@H](c2ccc(OC(F)(F)F)cc2)C[C@H](c2nc(C3CC3)no2)C1	ABL1 T315I phosphorylated	cell-free assay	competition with immobilised ligand	1 µM	100%
COc1ncc2cc3ccccc3nc2c1C#N	ABL1 T315I non-phosphorylated	cell-free assay	competition with immobilised ligand	5 µM	100%
C=CC(=O)N1CCC(C(=O)NCC(=O)N2CCN(c3nc(-c4cnc(N)nc4C(F)F)nc(N4CCOCC4)n3)CC2)CC1	ABL1 T315I phosphorylated	binding	competition with immobilised ligand	1 µM	82%
O=C1NC(c2ccccn2)Sc2ccccc21 (stereo not drawn)	ABL1 phosphorylated	cell-free assay	competition with immobilised ligand	1 µM	72%
O=C(NCC1CCOCC1)c1n[nH]cc1NC(=O)c1c(F)cccc1F	ABL1 phosphorylated	binding	competition with immobilised ligand	1 µM	85%
c1cncc(-c2cccc(Nc3nccc(NC4CCCCC4)n3)c2)c1	Tyrosine-protein kinase ABL1, phosphorylated (ABL1, Homo sapiens, UniProt P00519, E255K)	binding	competition with immobilised ligand	10 µM	14%
Nc1ncc2c(n1)-c1c([nH]c3ccc(C#CC4CC4)cc13)CCCC2	ABL1 F317L phosphorylated	binding	competition with immobilised ligand	1 µM	88%
